Experimental data: ChEMBL document CHEMBL1240314, “Small-molecule inhibitor of p53 binding to mitochondria protects mice from gamma radiation” (2006)
Calls of active or inactive are those of the source. The calls are words filed in the database; no cut-off is given here.

Experiments:
[1] = biological target: Cellular tumor antigen p53 (Homo sapiens) (UniProt P04637); experiment: Binding affinity to p53 transfected in human […] cells assessed as reduction in p53 bound-Bcl-xL at 15 uM after 48 hrs; format: cell-based; settings: HEK293
How it was run: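 293T cells cotransfected with Flag-tagged wild-type Bcl-xL or Bcl-2 plus wild-type p53 plasmid; compound 15 mM (so in the source) applied 24 h after transfection; lysates (1 mg protein) immunoprecipitated with anti-Flag M2 gel, bound p53 detected with HRP-conjugated DO-1.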

Thymocyte [2] = experiment: Antiapoptotic activity against dexamethasone-induced apoptosis in mouse thymocyte at 10 uM; format: functional, cell-based
How it was run: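 Primary thymocytes from 4-week-old p53-null C57Bl/6 mice, short-term culture; dexamethasone 0.5 mM, 24 h, with compound at 10 mM as printed; viability by trypan blue (0.1%) or annexin/PI FACScan; means ± s.d., n = 3.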

HeLa = experiment: Antiapoptotic activity against staurosporine-induced cell death in human HeLa cells assessed as cell survival at 10 uM after 24 hrs by methylene blue assay; format: functional, cell-based
WI-38 = experiment: Antiapoptotic activity against Fas-induced apoptosis in human WI38 cells assessed as cell survival at 0.1 uM to 10 uM after 24 hrs by methylene blue assay in presence of 1 ug/ml cycloheximidine; format: functional, cell-based
[3] = Antiapoptotic activity against fas-induced apoptosis in mouse fibroblast assessed as cell survival at 0.1 uM to 10 uM by methylene blue assay in presence of 1 ug/ml cycloheximidine after 24 hrs; format: functional, cell-based
[4] = biological target: Cellular tumor antigen p53 (Mus musculus) (UniProt P02340); experiment: Inhibition of p53-mediated apoptosis in mouse fibroblast assessed as cell survival at 10 uM after 24 hrs by methylene blue assay
[5] = biological target: Cellular tumor antigen p53 (Homo sapiens) (UniProt P04637); experiment: Inhibition of p53-mediated apoptosis in human Saos-2 cells harboring p53 expressing lentiviral vector assessed as cell survival at 10 uM after 48 hrs by methylene blue assay; format: cell-based
How it was run: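 Saos-2 cells infected with p53-expressing lentivirus; 10 µM test agent added 5 h after infection. Survival assessed 48 h after infection by methylene blue (0.5%) staining of attached cells and optical density read-out. Means ± s.d., n = 3.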

[6] = biological target: Cellular tumor antigen p53 (Homo sapiens) (UniProt P04637); experiment: Inhibition of p53-mediated transactivation of promoter bax in human H1299 cells at 10 uM after 48 hrs by luciferase reporter assay; format: cell-based
[7] = biological target: Cellular tumor antigen p53 (Homo sapiens) (UniProt P04637); experiment: Inhibition of p53-dependent transcription of bax in human MCF7 cells; format: cell-based
How it was run: (§1)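 Northern analysis of MCF7 cells, p53 wild-type and shRNA p53-knockdown. Induction by UV 8.5 J m–2 or Dox […]. RNA isolated 18 h after treatment; 10 µg hybridised with 32P-labelled full-length cDNA probes for Bax, Noxa or Puma. 18S rRNA used as loading control.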

[8] = biological target: Cellular tumor antigen p53 (Homo sapiens) (UniProt P04637); experiment: Inhibition of p53-dependent transcription of noxa in human MCF7 cells; format: cell-based; how it was run: as §1
[9] = biological target: Cellular tumor antigen p53 (Homo sapiens) (UniProt P04637); experiment: Inhibition of p53-dependent transcription of puma in human U2OS cells; format: cell-based
How it was run: (§2)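 Northern analysis of U2OS cells, p53 wild-type and shRNA p53-knockdown. Induction by UV 8.5 J m–2 or Dox […]. RNA isolated 18 h after treatment; 10 µg hybridised with 32P-labelled full-length cDNA probes for Bax, Noxa or Puma. 18S rRNA used as loading control.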

[10] = biological target: Cellular tumor antigen p53 (Homo sapiens) (UniProt P04637); experiment: Inhibition of p53-dependent transcription of bax in doxorubicin-induced human U2OS cells; format: cell-based; how it was run: as §2
[11] = biological target: Cellular tumor antigen p53 (Homo sapiens) (UniProt P04637); experiment: Inhibition of p53-dependent transcription of noxa in doxorubicin-induced human U2OS cells; format: cell-based; how it was run: as §2
[12] = biological target: Cellular tumor antigen p53 (Homo sapiens) (UniProt P04637); experiment: Inhibition of p53-mediated transactivation of p21 in gamma-stimulated human SK-MEL-29 cells at 10 uM after 6 hrs
H1299 = experiment: Inhibition of TNFalpha induced NF-kappaB activation in human H1299 cells; format: cell-based
[13] = biological target: Cellular tumor antigen p53 (Mus musculus) (UniProt P02340); experiment: Inhibition of p53-dependent transcription of puma in mouse thymocyte
[14] = biological target: Cellular tumor antigen p53 (Mus musculus) (UniProt P02340); experiment: Inhibition of p53-dependent transcription of puma in gamma-stimulated mouse thymocyte
Homo sapiens = species: Homo sapiens; experiment: Induction of p21 mRNA expression in human SK-MEL-29 cells; format: functional, cell-based
How it was run: (§3)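 Wild-type and p53-deficient cell pairs stimulated with 5-FU ([…] as printed) or gamma irradiation (10 or 15 Gy); p21 mRNA quantified by real-time PCR; means ± s.d., n = 3.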

BJ = experiment: Induction of p21 mRNA expression in 5-fluorouracil-stimulated human BJ cells; format: functional, cell-based; how it was run: as §3
[15] = biological target: Cellular tumor antigen p53 (Homo sapiens) (UniProt P04637); experiment: Inhibition of p53 in human ConA cells assessed as effect on cell cycle distribution at 10 uM after 24 hrs; format: cell-based
How it was run: (§4)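 ConA cells given 10 µM test agent, with or without 10 Gy gamma irradiation. Cell-cycle distribution measured 24 h later.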

[16] = biological target: Cellular tumor antigen p53 (Homo sapiens) (UniProt P04637); experiment: Inhibition of p53 in gamma-stimulated human ConA cells assessed as effect on cell cycle distribution at 10 uM after 24 hrs; format: cell-based; how it was run: as §4
MCF7 [17] = experiment: Induction of Puma gene expression in UV-induced human MCF7 cells; format: functional, cell-based
How it was run: (§5)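 Northern blot: 10 mg RNA (so in the source) isolated 18 h after UV (8.5 J m–2) or doxorubicin (125 mg ml–1 as printed) from MCF7 or U2OS cells and p53-knockdown (lentiviral shRNA) counterparts; hybridized with 32P-labeled full-length cDNA probes for Bax, Noxa, Puma; 18S rRNA loading control.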

MCF7 [18] = experiment: Induction of Noxa gene expression in human MCF7 cells; format: functional, cell-based; how it was run: as §5
MCF7 [19] = experiment: Induction of Bax gene expression in human MCF7 cells; format: functional, cell-based; how it was run: as §5
U2OS [20] = experiment: Induction of Puma gene expression in doxorubicin-induced human U2OS cells; format: functional, cell-based; how it was run: as §5
U2OS [21] = experiment: Induction of Noxa gene expression in human U2OS cells; format: functional, cell-based; how it was run: as §5
U2OS [22] = experiment: Induction of Bax gene expression in doxorubicin-induced human U2OS cells; format: functional, cell-based; how it was run: as §5
Thymocyte [23] = experiment: Induction of Puma gene expression in mouse thymocytes; format: functional, cell-based
Thymocyte [24] = experiment: Induction of Puma gene expression in gamma-induced mouse thymocytes; format: functional, cell-based
HEK-293T = experiment: Antiapoptotic activity against Bax gene-induced apoptosis in human 293T cells transfected with pTZV3-CMV-Bax at 10 uM after 24 hrs; format: functional, cell-based
How it was run: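 Bax delivered by transient transfection of 293T and HT1080 cells with CMV-Bax construct (Lipofectamine Plus); compound at 10 mM as printed; apoptosis scored 24 h after transfection by annexin/PI staining on FACScan.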

HT-1080 = experiment: Antiapoptotic activity against Bax gene-induced apoptosis in human HT1080 cells transfected with pTZV3-CMV-Bax at 10 uM after 24 hrs; format: functional, cell-based
[25] = biological target: Cellular tumor antigen p53 (Mus musculus) (UniProt P02340); experiment: Binding affinity to p53 in gamma irradiated mouse thymocyte assessed as cytosolic p53 concentration at 10 uM after 2 hrs
[26] = biological target: Cellular tumor antigen p53 (Mus musculus) (UniProt P02340); experiment: Binding affinity to p53 in gamma irradiated mouse thymocyte assessed as cytosolic Bcl-2 concentration at 10 uM after 2 hrs
[27] = biological target: Cellular tumor antigen p53 (Mus musculus) (UniProt P02340); experiment: Binding affinity to p53 in gamma irradiated mouse thymocyte assessed as cytosolic p21 concentration at 10 uM after 2 hrs
[28] = biological target: Cellular tumor antigen p53 (Mus musculus) (UniProt P02340); experiment: Binding affinity to p53 in gamma irradiated mouse thymocyte assessed as cytosolic caspase 8 concentration at 10 uM after 2 hrs
Thymocyte [29] = experiment: Induction of p21 mRNA expression in gamma-stimulated mouse thymocytes

Sequence of Cellular tumor antigen p53 (Homo sapiens) (P04637 whole entry, looked up): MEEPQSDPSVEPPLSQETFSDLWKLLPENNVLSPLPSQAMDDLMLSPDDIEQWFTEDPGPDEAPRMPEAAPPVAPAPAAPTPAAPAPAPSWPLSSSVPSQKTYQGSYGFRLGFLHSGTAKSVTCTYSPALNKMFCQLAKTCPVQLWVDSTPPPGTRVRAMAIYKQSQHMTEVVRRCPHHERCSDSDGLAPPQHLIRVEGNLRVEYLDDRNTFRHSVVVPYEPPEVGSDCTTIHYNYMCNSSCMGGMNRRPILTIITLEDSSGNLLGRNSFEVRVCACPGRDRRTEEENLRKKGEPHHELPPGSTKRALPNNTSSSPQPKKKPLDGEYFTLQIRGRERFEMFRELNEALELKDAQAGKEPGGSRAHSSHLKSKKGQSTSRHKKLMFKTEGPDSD
Sequence of Cellular tumor antigen p53 (Mus musculus) (P02340 whole entry): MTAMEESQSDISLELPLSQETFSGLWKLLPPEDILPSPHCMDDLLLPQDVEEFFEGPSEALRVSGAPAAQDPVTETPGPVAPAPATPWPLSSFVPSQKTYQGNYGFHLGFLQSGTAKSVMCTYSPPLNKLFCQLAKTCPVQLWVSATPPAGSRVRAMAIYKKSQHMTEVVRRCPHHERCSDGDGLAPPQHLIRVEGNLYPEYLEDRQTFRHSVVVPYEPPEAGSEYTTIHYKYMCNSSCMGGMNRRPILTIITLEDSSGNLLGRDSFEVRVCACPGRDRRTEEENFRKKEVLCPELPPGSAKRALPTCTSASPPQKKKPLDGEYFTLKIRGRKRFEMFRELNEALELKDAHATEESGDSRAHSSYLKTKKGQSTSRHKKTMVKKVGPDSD

Q: With `NS(=O)(=O)C#Cc1ccccc1` as the molecule, how does the Activity [1] read?
A: Active

Q: And the Activity (Thymocyte [2])?
A: inactive

Q: What about the Activity (HeLa) of the same molecule?
A: inactive

Q: And the Activity (WI-38)?
A: inactive

Q: What about the Activity [3] of the same molecule?
A: inactive

Q: And the inhibition [4]?
A: Active

Q: And the inhibition [5]?
A: Active

Q: What about the inhibition [6] of the same molecule?
A: inactive

Q: And the inhibition [7]?
A: inactive

Q: And the inhibition [8]?
A: inactive

Q: What about the inhibition [9] of the same molecule?
A: inactive

Q: What about the inhibition [10] of the same molecule?
A: inactive

Q: And the inhibition [11]?
A: inactive

Q: And the inhibition [12]?
A: inactive

Q: What about the inhibition (H1299) of the same molecule?
A: inactive

Q: And the inhibition [13]?
A: inactive

Q: And the inhibition [14]?
A: inactive

Q: What about the Activity (Homo sapiens) of the same molecule?
A: inactive

Q: What about the Activity (BJ) of the same molecule?
A: inactive

Q: What about the inhibition [15] of the same molecule?
A: inactive

Q: And the inhibition [16]?
A: inactive

Q: What about the Activity (MCF7 [17]) of the same molecule?
A: inactive

Q: What about the Activity (MCF7 [18]) of the same molecule?
A: inactive

Q: And the Activity (MCF7 [19])?
A: inactive

Q: What about the Activity (U2OS [20]) of the same molecule?
A: inactive

Q: What about the Activity (U2OS [21]) of the same molecule?
A: inactive

Q: What about the Activity (U2OS [22]) of the same molecule?
A: inactive

Q: What about the Activity (Thymocyte [23]) of the same molecule?
A: inactive

Q: And the Activity (Thymocyte [24])?
A: inactive

Q: What about the Activity (HEK-293T) of the same molecule?
A: inactive

Q: What about the Activity (HT-1080) of the same molecule?
A: inactive

Q: What about the Activity [25] of the same molecule?
A: inactive

Q: And the Activity [26]?
A: inactive

Q: What about the Activity [27] of the same molecule?
A: inactive

Q: What about the Activity [28] of the same molecule?
A: inactive

Q: And the Activity (Thymocyte [29])?
A: inactive
